Laboratory results from ChEMBL document CHEMBL1144974, “Design, synthesis, and activity of novel cis- and trans-3,6-disubstituted pyran biomimetics of 3,6-disubstituted piperidine as potential ligands for the dopamine transporter” (Bioorg Med Chem Lett, 2003).

Experiments:
[1] = target: Sodium-dependent dopamine transporter (Rattus norvegicus, UniProt P23977); experiment: Inhibition of binding of [3H]WIN-35 428 to (DAT) dopamine transporter in rat striatum; assay type: tissue-based
[2] = target: Norepinephrine transporter (Rattus norvegicus, UniProt Q9WTR4); experiment: Inhibition of binding of [3H]nisoxetine to (NET) norepinephrine transporter in rat striatum; assay type: tissue-based
Norepinephrine transporter, sequence (Q9WTR4 whole entry): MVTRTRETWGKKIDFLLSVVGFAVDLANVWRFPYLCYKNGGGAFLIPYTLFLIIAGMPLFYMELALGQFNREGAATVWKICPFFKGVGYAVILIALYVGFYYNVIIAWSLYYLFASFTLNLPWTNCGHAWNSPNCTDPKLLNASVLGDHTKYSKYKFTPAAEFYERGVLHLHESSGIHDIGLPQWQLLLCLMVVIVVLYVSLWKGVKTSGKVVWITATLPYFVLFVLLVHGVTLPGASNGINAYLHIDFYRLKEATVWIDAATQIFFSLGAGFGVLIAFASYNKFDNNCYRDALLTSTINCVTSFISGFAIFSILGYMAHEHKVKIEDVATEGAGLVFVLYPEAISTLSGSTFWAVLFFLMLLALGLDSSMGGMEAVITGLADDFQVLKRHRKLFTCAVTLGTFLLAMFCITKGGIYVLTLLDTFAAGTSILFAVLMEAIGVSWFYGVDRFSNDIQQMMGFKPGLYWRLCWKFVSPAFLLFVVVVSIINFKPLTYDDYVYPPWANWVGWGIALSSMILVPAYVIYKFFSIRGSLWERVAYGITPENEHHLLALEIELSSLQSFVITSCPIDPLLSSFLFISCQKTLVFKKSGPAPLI
Procedure, shortened: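 Radioligand displacement of [3H]nisoxetine labelling NET; other binding conditions are referred to earlier work. Values are means ± SEM of three independent experiments, each assayed in triplicate.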

[3] = target: Sodium-dependent serotonin transporter (Rattus norvegicus, UniProt P31652); experiment: Inhibition of binding of [3H]citalopram to (SERT) serotonin transporter in rat striatum; assay type: tissue-based
Sodium-dependent serotonin transporter, sequence (P31652 whole entry): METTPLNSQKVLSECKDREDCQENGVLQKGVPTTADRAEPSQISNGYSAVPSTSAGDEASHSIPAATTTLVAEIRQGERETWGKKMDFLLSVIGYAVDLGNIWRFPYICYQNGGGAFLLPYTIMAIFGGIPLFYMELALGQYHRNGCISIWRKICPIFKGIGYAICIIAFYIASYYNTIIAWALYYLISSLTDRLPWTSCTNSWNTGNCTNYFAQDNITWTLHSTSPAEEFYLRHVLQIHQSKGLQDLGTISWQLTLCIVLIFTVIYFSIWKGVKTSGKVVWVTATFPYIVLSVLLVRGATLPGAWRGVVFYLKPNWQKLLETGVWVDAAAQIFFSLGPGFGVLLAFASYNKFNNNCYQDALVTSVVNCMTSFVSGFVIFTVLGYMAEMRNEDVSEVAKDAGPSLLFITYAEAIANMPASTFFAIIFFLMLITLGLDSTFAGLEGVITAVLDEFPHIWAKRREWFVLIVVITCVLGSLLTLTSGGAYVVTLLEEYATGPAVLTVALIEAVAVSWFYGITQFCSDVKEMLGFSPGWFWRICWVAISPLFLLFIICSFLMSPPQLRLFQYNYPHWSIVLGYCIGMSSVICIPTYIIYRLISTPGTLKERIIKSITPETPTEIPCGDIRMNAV

Rattus norvegicus = species: Rattus norvegicus; experiment: Inhibition of [3H]DA dopamine (DA) reuptake activity; assay type: functional

Sodium-dependent dopamine transporter, sequence (P23977 whole entry): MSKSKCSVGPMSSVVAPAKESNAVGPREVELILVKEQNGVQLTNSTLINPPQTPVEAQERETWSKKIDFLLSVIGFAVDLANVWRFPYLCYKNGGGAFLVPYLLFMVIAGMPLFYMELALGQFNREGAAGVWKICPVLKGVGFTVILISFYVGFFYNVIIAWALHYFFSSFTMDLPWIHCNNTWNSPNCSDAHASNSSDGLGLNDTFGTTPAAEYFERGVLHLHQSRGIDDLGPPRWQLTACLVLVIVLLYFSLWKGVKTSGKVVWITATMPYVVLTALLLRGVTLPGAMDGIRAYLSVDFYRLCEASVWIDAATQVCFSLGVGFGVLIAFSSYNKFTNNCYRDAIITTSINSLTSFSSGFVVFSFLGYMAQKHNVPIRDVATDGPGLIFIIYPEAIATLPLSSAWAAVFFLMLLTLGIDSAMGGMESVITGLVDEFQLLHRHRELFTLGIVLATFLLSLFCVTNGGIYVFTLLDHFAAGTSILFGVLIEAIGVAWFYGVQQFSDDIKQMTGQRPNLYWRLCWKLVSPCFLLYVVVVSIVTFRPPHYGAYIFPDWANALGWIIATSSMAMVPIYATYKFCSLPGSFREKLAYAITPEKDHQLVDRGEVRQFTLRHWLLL

Row | SMILES | IC50 [1] [nM] | IC50 [2] [nM] | IC50 [3] [nM] | IC50 (Rattus norvegicus) [nM]
1 | Fc1ccc(CNC2CCC(C(c3ccccc3)c3ccccc3)OC2)cc1 (single isomer, unassigned) | 313 | 12700 | 8410 | 
2 | Fc1ccc(CNC2CCC(C(c3ccccc3)c3ccccc3)OC2)cc1 (racemic) | 163 | 232 | 1860 | 156
3 | Fc1ccc(CNC2CCC(C(c3ccccc3)c3ccccc3)NC2)cc1 (configuration not stated) | 32.5 | 1020 | 2220 | 45.7
4 | O=[N+]([O-])c1ccc(CNC2CCC(C(c3ccccc3)c3ccccc3)OC2)cc1 (racemic) | 38.3 |  |  | 102
5 | N#Cc1ccc(CNC2CCC(C(c3ccccc3)c3ccccc3)OC2)cc1 (racemic) |  | 1580 | 863 | 
6 | COc1ccc(CNC2CCC(C(c3ccccc3)c3ccccc3)OC2)cc1 (racemic) | 84 |  |  | 59.5
